Measurements published in paper PMC4449736 (Science translational medicine, 2015).
Where a name gives a salt, the structure may show the parent alone.

What was measured:
[1] = assay type: in vivo, rhesus macaques (Macaca mulatta)
[2] = Plasma PK of GSK744 in Depo-Provera-treated female rhesus macaques; assay type: in vivo
How it was run: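 Female Indian rhesus macaques received 30 mg Depo-Provera IM on weeks -3 and 2 and monthly IM injections of long-acting test compound (8 treated, 4 controls), with three intravaginal SHIV162P3 challenges. Plasma drug levels were followed per animal and expressed as multiples of PAIC90. Plasma SHIV RNA was tracked weekly for 24 weeks by real-time RT-PCR (sensitivity 40 copies/mL) to time first vRNA detection.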

[3] = system: single-cycle recombinant viruses with the integrase-coding regions of FG95 mutants; test: Susceptibility of single-cycle SIV recombinant viruses to GSK744 in TZM-bl cells; assay type: cell-based; conditions: Table S2
[4] = oral GSK744, humans; cited from earlier work
[5] = system: simian-human immunodeficiency virus (SHIV); conditions: cited from earlier work
[6] = system: UGT1A1, UGT1A9; conditions: hepatic glucuronidation pathway; cited from earlier work
[7] = human studies, data limited; cited from earlier work
[8] = system: HIV; conditions: TDF alone, injection drug users; cited from earlier work

With `C[C@H]1CO[C@@H]2Cn3cc(C(=O)NCc4ccc(F)cc4F)c(=O)c(O)c3C(=O)N12` [GSK744] the “mean cervical T:P ratio” value ([1]; Depo-Provera-treated female macaques, 50 mg/kg GSK744 LA) was 0.09 (range: below detection to 0.20), the “GSK744 concentrations lower on average in cervical tissues than rectal tissues” value ([1]; Depo-Provera-treated female macaques, 50 mg/kg GSK744 LA monthly) was 5 fold and the “mean T:P ratio in unwashed rectal tissues” value ([1]; Depo-Provera-treated female macaques, 50 mg/kg GSK744 LA, no saline rinse) was 0.37 (range: 0.15 to 1.13). The Kp ([1]; female, Indian, rhesus monkey, cervical tissue / plasma, intramuscular, 50 mg/kg) was roughly 0.1, the “plasma GSK744 concentration at first vRNA detection relative to PAIC90” value ([2]; macaque FG95) was less than 1 x PAIC90 and the “plasma GSK744 concentration at the time of challenges relative to PAIC90” value ([2]; macaque FG95, three challenges) was 13.3–18.4 x PAIC90. The “plasma GSK744 concentration at first vRNA detection relative to PAIC90” value ([2]; macaque FM26) was “≈ 2.2 x PAIC90”, the “plasma GSK744 concentration at the time of challenges relative to PAIC90” value ([2]; macaque FM26, three challenges) was 12.4–18.1 X PAIC90 and the “viral susceptibility to GSK744” value ([3]; integrase E198G mutation (FG95, week 20)) was “did not decrease viral susceptibility”. The “susceptibility to GSK744 in vitro” value ([3]; integrase P142S, I210V mutations (FG95, week 11)) was “did not decrease susceptibility”, the “apparent terminal half-life (t1/2)” value [4] was “approximately 40 hours” and the protection ([5]; GSK744 plasma concentrations >3x PAIC90) was 100%. For the same compound, the efficacy ([5]; GSK744 plasma concentrations ≥1x PAIC90) was 97%, the metabolizing enzymes [6] was “primarily by UGT1A1, with some involvement from UGT1A9” and the “relative mucosal tissue penetration” value [7] was “penetrates cervical tissue slightly more efficiently than rectal tissue”.
For `CC(C)OC(=O)OCOP(=O)(CO[C@H](C)Cn1cnc2c(N)ncnc21)OCOC(=O)OC(C)C` [TDF, tenofovir disoproxil fumarate], the “reduced HIV infection” value [8] is given as 49%.
